# High-throughput results as filed in PubChem BioAssay.
# MT stabilize HCS – microtubule stabilizers in HeLa cells; HeLa tubulin immunostaining HCS, 24 h; share of cells brighter than vehicle mean+2SD; % tubulin-high responders, % at 10 µM; 200,000 compounds, 0.83% hits; AID 2205;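 active means plate Z-score above 3 for both tubulin-high and condensed-nucleus cell shares, with cell loss under 80%, at 10 µM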;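 further: anti alpha tubulin signal scored within the nucleus-defined area of each cell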
# ROMK mod – modulators of human ROMK potassium channel. Tet-inducible ROMK, thallium flux fluorescence; actives lie on both sides. AID 1918. P48048. B-score at 10 µM. 130,000 compounds, 2% hits;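 active means signal ratio slope over the read window, or its plate-corrected B-score, at least 3 SD from the plate mean, either direction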;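 further: B-score of the F/F0 ratio slope over 7 to 12 s after thallium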
# Target sequence (P48048 whole entry, looked up): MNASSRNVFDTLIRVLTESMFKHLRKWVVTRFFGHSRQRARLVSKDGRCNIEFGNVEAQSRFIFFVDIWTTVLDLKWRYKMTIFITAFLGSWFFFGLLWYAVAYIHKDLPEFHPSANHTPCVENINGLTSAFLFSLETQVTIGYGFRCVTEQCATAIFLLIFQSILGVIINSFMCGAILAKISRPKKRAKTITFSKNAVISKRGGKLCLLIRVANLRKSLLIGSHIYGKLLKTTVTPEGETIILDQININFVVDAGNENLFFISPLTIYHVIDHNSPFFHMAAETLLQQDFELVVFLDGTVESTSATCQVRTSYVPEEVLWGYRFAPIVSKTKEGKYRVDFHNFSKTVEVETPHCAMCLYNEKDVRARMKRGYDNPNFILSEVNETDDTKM
# b-catenin transl – alters nuclear translocation of beta-catenin in HeLa cells. AID 1665. immunofluorescence imaging. nuclear translocation activity, % at 5 µM. 190,000 compounds, 0.3% hits;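 active means nuclear translocation activity above 50% at 5 µM, with a well cell count of 50 or more; inconclusive means wells under 50 cells across six images, flagged as toxic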;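 further: per-cell ratio of nuclear to cytoplasmic median beta-catenin stain intensity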
#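 Test system: human HeLa cells, endogenous beta-catenin. Times: 24 h compound exposure, 37°C. Measured by: beta-catenin immunofluorescence imaging with DAPI.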
# ROMK hit retest – retested hit modulating human ROMK potassium channel | 3,000 compounds, 54% hits | shares compounds with ROMK mod | AID 1917 | ROMK thallium flux, fluorescence ratio; hits give low values | normalized thallium flux (F/F0 slope) at 10 µM;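 active means Flux at 10 µM at least 3 SD below or above vehicle control mean in one or both replicates; inconclusive means no clear call, values can overlap the other calls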
# A number is an active result; . = inactive; ? = inconclusive; / = no result given. The list is not random: actives were taken first. Their share in the collection is about 1.9%.
SMILES,MT stabilize HCS,ROMK mod,b-catenin transl,ROMK hit retest
COc1cc2[nH]c(=O)n(CCCCCC(=O)NCCc3c[nH]c4ccccc34)c(=O)c2cc1OC,.,.,.,/
CCc1ccc(NC(=O)CSc2nnc(SCC(=O)Nc3ccc(CC)cc3)n2N)cc1,.,.,.,/
Cc1nc(C)c2c(=O)cc(-c3ccccc3)[nH]c2n1,43,1.2,.,.
O=C1CCCc2nc3c(cc21)C(O)Oc1c-3ccc2ccccc12 (configuration not stated),.,.,.,/
COc1ccc(C(C[N+](=O)[O-])c2c(-c3ccccc3)cc3ccccn23)cc1OC (configuration not stated),.,-3.7,.,0.064
Cc1nc(-c2noc(-c3ccc(Cl)cc3)n2)c(C(F)(F)F)o1,/,/,.,/
CCCCCCCCC[n+]1cccc2c3ccccc3ccc21,.,-5.7,.,0.042
CCCN=C1CC(C)(C)CC(=O)/C1=C(/O)CCC,.,.,.,/
COc1cc(NC(=O)C2CCN(S(=O)(=O)c3ccc(Cl)cc3)CC2)ccc1-n1cnnn1,.,/,.,0.053
O=C(NCCCOc1cccc(CN2CCCCC2)c1)c1ccc(Cl)c(Cl)c1,.,-3.47,.,0.0568
CCOc1ccccc1CNC(=O)C1CCN(C(=O)c2sccc2-n2cccc2)CC1,.,.,.,/
COc1ccc(C(=O)OCn2nnc3ccccc3c2=O)cc1[N+](=O)[O-],.,.,.,/
COc1ccc(Cn2c(=O)[nH]c3cc(C(=O)NCCc4ccc(S(N)(=O)=O)cc4)ccc3c2=O)cc1,.,.,.,/
CSC1=NSC2=NC(=O)/C(=C/c3coc4ccccc4c3=O)C(=N)N12,.,/,.,/
O=C(Nc1ccccc1)Nc1ccc(Cl)c([N+](=O)[O-])c1,.,.,.,/
O=C(NCc1cccnc1)/C(=C\c1ccc(-c2cccc(Cl)c2)o1)S(=O)(=O)c1ccccc1,51.6,-4.79,.,0.0501
CC1CCCCC1NC(=O)CN1C(=O)c2cccc(N)c2C1=O (configuration not stated),.,-3.7,.,0.056
Cc1nc(C)c(C(=O)O)s1,/,/,.,/
Cc1ccc(-n2c(C)nn(Cc3ccc([N+](=O)[O-])cc3)c2=O)cc1,.,.,.,/
CCOc1ccccc1C1C(C#N)=C(N)Oc2cc(N)ccc21 (configuration not stated),.,-4.2,/,0.0531
O=Nc1c(-c2ccccc2)cc2ccccn12,.,.,.,/
COc1ccccc1NC(=O)C1=C(C)NC(=O)NC1c1cccs1 (configuration not stated),.,.,.,/
CCOc1cccc(C2C(C#N)=C(N)Oc3cc(C)n(Cc4ccccn4)c(=O)c32)c1OCC (configuration not stated),.,/,.,/
CCOc1ccc2nnnn2n1,.,.,.,/
COc1ccc2oc(C(=O)OCC(=O)/C(C#N)=C(\C)N)c(C)c2c1,.,.,.,/
SMILES,MT stabilize HCS,ROMK mod,b-catenin transl,ROMK hit retest
C/C(=N\O)c1ncc(C(F)(F)F)cc1Cl,.,.,.,/
Cc1oc2c(c1C(=O)c1ccccc1)C(=O)C(=O)c1ccccc1-2,.,/,.,?
CCCCCc1ccc(OCCC[n+]2ccccc2)c(CCCCC)c1,/,/,.,0.0602
Cn1nnnc1SCC(=O)N(C1CCCCC1)C1CCS(=O)(=O)C1 (configuration not stated),.,.,.,/
N#C/C(=C\C1=C(N2CCOCC2)C(=C/c2cccc([N+](=O)[O-])c2)/CC1)C(=O)Nc1ccccc1F,.,-3.4,.,0.061
OCCC1CN(Cc2cnc(-c3ccc(Cl)cc3)nc2)CCN1C1CCCC1 (configuration not stated),/,/,.,/
C[n+]1cn(CC(O)COCc2ccccc2)c2ccccc21 (configuration not stated),.,/,/,/
COc1ccccc1/C=C/C1=NC(=C\C=C/c2ccccc2)/C(=O)O1,.,.,.,/
COC(=O)C(CCSC)NS(=O)(=O)c1ccc(Cl)cc1 (configuration not stated),.,.,.,/
COc1ccc(NC(=O)/C(Cl)=C(/Cl)S(=O)Cc2ccccc2)cn1 (configuration not stated),.,-3.52,.,0.0466
CCCCCCCCCCCCCCCC[n+]1cccc2ccccc21,.,/,.,/
COc1cc(/C=N\n2cnnc2)ccc1OCC(=O)Nc1ccc(C)cc1,.,/,.,.
CCOC(=O)Nc1nc(-c2ccccc2)c(C(=O)c2ccc(Cl)cc2)s1,.,3.2,182,.
CCOC(=O)C(=NCCCN(C)C)NNc1cc(C(F)(F)F)ccc1Cl,.,-2.66,.,0.0587
COc1c(OC(C)=O)ccc(/C=N\NC(=O)c2ccc(Br)cc2)c1[N+](=O)[O-],.,/,.,/
O=C(CN1CCCCC1)Nc1cccc(Oc2ccccc2)c1,.,.,/,/
O=C1CC(/C=C/c2cccnc2)=Nc2ccccc2N1,.,.,.,/
N#Cc1cc(-c2ccccc2)nc(N2CCNCC2)n1,/,/,.,/
O=C(Cn1c(C(=O)NCc2ccco2)cc2sccc21)c1ccccc1,.,/,.,.
CCCN(CCC)S(=O)(=O)c1ccc(C(=O)NNc2nc(-c3ccccc3)c3cc(Br)ccc3n2)cc1,.,.,.,/
Cc1ccccc1Cn1nc(C)c(NC(=O)/C=C/c2cnn(C)c2)c1C,.,3.2,/,.
O=C(Nc1cnc2ccccc2c1)c1cccc(-n2cnnn2)c1,.,/,.,0.06
O=C1N=c2ccccc2=C1c1[nH]c(=S)[nH]c1O,.,/,.,/
Cc1ccc(OCCN2CCN(C(=O)CCC(=O)Nc3nnc(CC(C)C)s3)CC2)cc1,/,/,.,/
Cc1cc(C)nc(N/N=C/c2ccccc2)n1,.,.,.,/
SMILES,MT stabilize HCS,ROMK mod,b-catenin transl,ROMK hit retest
Cc1ccc(CC(=O)NCc2ccc(F)cc2)cc1,24.6,4.4,.,.
Cc1ccc(C2C=NN(c3ccccc3)C2=O)cc1 (configuration not stated),.,/,.,/
CCOc1ccccc1N1CCN(C(=O)CCCc2nc3ccccc3s2)CC1,.,.,.,/
Cn1cc(CN2CCN(c3ccccc3)CC2)c2ccccc21,.,-5.2,.,0.056
CCn1cc(S(=O)(=O)N2CCN(Cc3ccc(F)cc3)CC2)cn1,.,-23.4,.,.
Cn1c(CCNC(=O)c2ccc(Cl)c(Cl)c2)nnc1SCc1ccc(Cl)c(Cl)c1,.,/,.,.
O=C(O)c1ccc2c3c(cccc13)C(=O)N(c1ccccc1)C2=O,.,.,.,/
C=CCOC(=O)C1=C[C@@H](c2ccc3c(c2)OCO3)C[C@@H](OCc2ccc(CO)cc2)O1,.,/,.,/
Cc1ccnc(NC(=O)Cn2cc([N+](=O)[O-])cn2)c1,.,.,.,/
Cc1cc(N)n2ncc(-c3ccc(Cl)cc3)c2n1,.,/,.,/
COc1cccc(/C=C(/C#N)c2ccc(F)cc2)c1OCc1cccc(C(=O)O)c1,.,.,.,/
Cc1cc(OCC(=O)N2CCCC2)ccc1Cl,.,/,.,/
O=C1C2C3C=CC(C3)C2C(=O)N1c1ccc(Cc2ccncc2)cc1 (configuration not stated),.,/,.,/
Nc1nonc1-c1nc2ccccc2n1CC(=O)Nc1ccccc1,/,/,.,/
